One compound from ChEMBL document CHEMBL4811225 (J Med Chem, 2021) can be followed below.

For assay [1], the target named is Neuronal acetylcholine receptor; alpha2/beta2 (Rattus norvegicus) (UniProt P12389+P12390). In words: Inhibition of rat alpha2beta2 nAChR expressed in Xenopus laevis oocytes assessed as inhibition of acetylcholine-induced current response at 10 uM by two-electrode voltage-clamp method relative to control. It counts as cell-based. As to conditions: Oocyte. The essentials: (§1)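 Oocytes (stage IV–V) injected with equal-ratio cRNAs of cloned subunits; TEVC 1–5 days post-injection. ACh 100 μM for β2-containing and α9α10 subtypes, 1 s pulses every 60 s. Peptide 10 μM in 5 min static bath; response normalized to ACh response after 5 min control-saline bath; mean ± SD, n = 4.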

For assay [2], the target named is Neuronal acetylcholine receptor; alpha2/beta4 (Homo sapiens, UniProt P30926+Q15822). The experiment in a line: Inhibition of human alpha2beta4 nAChR expressed in Xenopus laevis oocytes assessed as inhibition of acetylcholine-induced current response at 10 uM by two-electrode voltage-clamp method relative to control. It counts as cell-based. As to conditions: Oocyte. Put shortly:
(§2)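 Stage IV–V X. laevis oocytes expressing equal-ratio cRNAs of α2β4, α3β4, α4β4 or α7 subunits; TEVC 1–5 days after injection. ACh 300 μM, 1 s at 60 s intervals. 10 μM peptide as 5 min static bath, normalized to ACh response after 5 min bath of control saline; mean ± SD, n = 4.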
On the technique in general: Two-electrode voltage clamp holds a large cell at a set potential and records current.

Assay [3] has as its target Neuronal acetylcholine receptor; alpha3/beta2 (Rattus norvegicus, UniProt P04757+P12390). It counts as cell-based, Oocyte.
In assay [4] the target is Neuronal acetylcholine receptor; alpha3/alpha6/beta2/beta3 (Homo sapiens, UniProt P17787+P32297+Q05901+Q15825). The experiment in a line: Inhibition of human alpha6/alpha3beta2beta3 nAChR expressed in Xenopus laevis oocytes assessed as inhibition of acetylcholine-induced current response by two-electrode voltage-clamp method. Type of assay: cell-based, Oocyte. Put shortly: (§3)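 Two-electrode voltage clamp of stage IV–V oocytes 1–5 days after equal-ratio cRNA injection; ACh 100 μM (β2-containing subtypes, α9α10), 1 s every 60 s in frog saline. Peptide perfused up to 1 μM, responses normalized to mean of three control responses; above 1 μM, 5 min static bath. IC50 with 95% CI; n = oocytes.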

In assay [5] the target is Neuronal acetylcholine receptor; alpha9/alpha10 (Homo sapiens, UniProt Q9GZZ6+Q9UGM1). In words: Inhibition of human alpha9alpha10 nAChR expressed in Xenopus laevis oocytes assessed as inhibition of acetylcholine-induced current response by two-electrode voltage-clamp method. It counts as cell-based, Oocyte. The essentials:
as §3

Assay [6] is filed under the species Homo sapiens. The experiment in a line: Selectivity ratio of IC50 for human alpha3beta4 nAChR to IC50 for human alpha6/alpha3beta4 nAChR. Put shortly:
(§4)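 Ratio of each subtype's IC50, from TEVC inhibition of ACh-evoked currents in X. laevis oocytes, to the IC50 at the same species' α6/α3β4 nAChR; IC50 values with 95% CI, n = number of oocytes.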

The species named for assay [7] is Homo sapiens. The experiment in a line: Selectivity ratio of IC50 for human alpha9alpha10 nAChR to IC50 for human alpha6/alpha3beta4 nAChR. The essentials: as §4
For assay [8], the species on record is Rattus norvegicus. The experiment in a line: Selectivity ratio of IC50 for rat alpha3beta4 nAChR to IC50 for rat alpha6/alpha3beta4 nAChR. The essentials:
as §4

Assay [9] deals with Neuronal acetylcholine receptor subunit alpha-7 (Rattus norvegicus) (UniProt Q05941). The experiment in a line: Inhibition of rat alpha7 nAChR expressed in Xenopus laevis oocytes assessed as inhibition of acetylcholine-induced current response at 10 uM by two-electrode voltage-clamp method relative to control. Particulars: Oocyte. It counts as cell-based. The essentials: as §2

Assay [10] concerns the target T1, Neuronal acetylcholine receptor; alpha2/beta2 (Homo sapiens, UniProt P17787+Q15822). The experiment in a line: Inhibition of human alpha2beta2 nAChR expressed in Xenopus laevis oocytes assessed as inhibition of acetylcholine-induced current response at 10 uM by two-electrode voltage-clamp method relative to control. It counts as cell-based. As to conditions: Oocyte. The essentials: as §1

For assay [11], the target named is Nicotinic acetylcholine receptor alpha6/alpha3/beta4 (Rattus norvegicus, UniProt P04757+P12392+P43143). Type of assay: cell-based, Oocyte.
The target of assay [12] is Nicotinic acetylcholine receptor alpha9/alpha10 (Rattus norvegicus) (UniProt P43144+Q9JLB5). The experiment in a line: Inhibition of rat alpha9alpha10 nAChR expressed in Xenopus laevis oocytes assessed as inhibition of acetylcholine-induced current response at 10 uM by two-electrode voltage-clamp method relative to control. It counts as cell-based. Particulars: Oocyte. The essentials:
as §1

The target of assay [13] is Neuronal acetylcholine receptor; alpha4/beta2 (Homo sapiens, UniProt P17787+P43681). In words: Inhibition of human alpha4beta2 nAChR expressed in Xenopus laevis oocytes assessed as inhibition of acetylcholine-induced current response by two-electrode voltage-clamp method. It counts as cell-based, Oocyte. The essentials:
as §3

The species entered for assay [14] is Homo sapiens. The experiment in a line: Selectivity ratio of IC50 for human alpha2beta2 nAChR to IC50 for human alpha6/alpha3beta4 nAChR. Put shortly:
as §4

Assay [15] can be described thus: Inhibition of human alpha4beta4 nAChR expressed in Xenopus laevis oocytes assessed as inhibition of acetylcholine-induced current response by two-electrode voltage-clamp method. It counts as cell-based. As to conditions: Oocyte. The essentials: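 TEVC on stage IV–V oocytes 1–5 days after equal-ratio cRNA injection (α2β4, α3β4, α4β4, α7). ACh 300 μM, 1 s pulses at 60 s intervals under frog saline perfusion. Peptide perfused to 1 μM, normalized to average of three control responses; higher concentrations by 5 min static bath. IC50 with 95% CI, n oocytes.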

Assay [16] addresses T2, Nicotinic acetylcholine receptor alpha6/alpha3/beta4 (Homo sapiens, UniProt P30926+P32297+Q15825). As to conditions: Oocyte.
The target of assay [17] is Neuronal acetylcholine receptor subunit alpha-7 (Rattus norvegicus, UniProt Q05941). It counts as cell-based, Oocyte.
For assay [18], the species on record is Rattus norvegicus. The experiment in a line: Selectivity ratio of IC50 for rat alpha2beta2 nAChR to IC50 for rat alpha6/alpha3beta4 nAChR. Put shortly: as §4
In assay [19] the target is Neuronal acetylcholine receptor; alpha3/beta2 (Homo sapiens, UniProt P17787+P32297). In words: Inhibition of human alpha3beta2 nAChR expressed in Xenopus laevis oocytes assessed as inhibition of acetylcholine-induced current response by two-electrode voltage-clamp method. Type of assay: cell-based, Oocyte. The essentials:
as §3

Assay [20] addresses Nicotinic acetylcholine receptor alpha9/alpha10 (Rattus norvegicus, UniProt P43144+Q9JLB5). In words: Inhibition of rat alpha9alpha10 nAChR expressed in Xenopus laevis oocytes assessed as inhibition of acetylcholine-induced current response by two-electrode voltage-clamp method. Type of assay: cell-based, Oocyte. The essentials: as §3
For assay [21], the target named is T2, Nicotinic acetylcholine receptor alpha6/alpha3/beta4. It counts as cell-based, Oocyte.
Assay [22] addresses T1, Neuronal acetylcholine receptor; alpha2/beta2. The experiment in a line: Inhibition of human alpha2beta2 nAChR expressed in Xenopus laevis oocytes assessed as inhibition of acetylcholine-induced current response by two-electrode voltage-clamp method. Type of assay: cell-based, Oocyte. Put shortly: as §3
In assay [23] the target is Neuronal acetylcholine receptor; alpha2/beta4 (Rattus norvegicus) (UniProt P12389+P12392). In words: Inhibition of rat alpha2beta4 nAChR expressed in Xenopus laevis oocytes assessed as inhibition of acetylcholine-induced current response at 10 uM by two-electrode voltage-clamp method relative to control. Type of assay: cell-based. Particulars: Oocyte. Put shortly:
as §2

Assay [24] has as its target Neuronal acetylcholine receptor; alpha3/beta4 (Rattus norvegicus, UniProt P04757+P12392). Type of assay: cell-based, Oocyte.

pIC50: −log10 of the molar value. Where a SMILES comes first, the peptide text is derived from it. Bridges are numbered along the chain shown (N, C = ends). Bounds are passed on as bounds.

Chain of Neuronal acetylcholine receptor; alpha9/alpha10 (Q9UGM1 whole entry): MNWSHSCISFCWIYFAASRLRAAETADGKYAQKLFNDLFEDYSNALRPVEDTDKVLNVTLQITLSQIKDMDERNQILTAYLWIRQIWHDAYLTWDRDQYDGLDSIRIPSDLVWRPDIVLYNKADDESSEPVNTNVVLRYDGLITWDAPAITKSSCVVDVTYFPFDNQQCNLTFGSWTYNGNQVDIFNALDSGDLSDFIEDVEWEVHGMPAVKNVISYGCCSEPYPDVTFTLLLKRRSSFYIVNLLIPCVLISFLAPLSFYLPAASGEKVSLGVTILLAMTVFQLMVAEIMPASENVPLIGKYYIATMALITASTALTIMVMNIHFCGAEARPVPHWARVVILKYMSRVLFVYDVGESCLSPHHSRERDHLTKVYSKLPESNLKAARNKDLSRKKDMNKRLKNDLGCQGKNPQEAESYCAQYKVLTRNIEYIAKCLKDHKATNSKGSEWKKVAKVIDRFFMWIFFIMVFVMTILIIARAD
Chain of Neuronal acetylcholine receptor; alpha9/alpha10 (Q9GZZ6 whole entry): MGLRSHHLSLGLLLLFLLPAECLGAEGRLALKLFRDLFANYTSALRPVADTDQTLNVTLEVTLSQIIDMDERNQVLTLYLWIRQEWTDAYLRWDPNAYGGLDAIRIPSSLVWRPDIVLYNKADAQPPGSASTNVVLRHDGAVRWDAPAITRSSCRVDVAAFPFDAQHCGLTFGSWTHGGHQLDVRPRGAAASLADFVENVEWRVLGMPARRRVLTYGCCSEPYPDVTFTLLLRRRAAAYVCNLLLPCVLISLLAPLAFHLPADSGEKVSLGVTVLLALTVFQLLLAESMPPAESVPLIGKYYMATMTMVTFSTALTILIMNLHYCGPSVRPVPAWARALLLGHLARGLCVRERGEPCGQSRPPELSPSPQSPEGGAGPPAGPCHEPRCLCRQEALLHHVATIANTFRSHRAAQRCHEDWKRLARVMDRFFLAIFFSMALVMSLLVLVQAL
Chain of Neuronal acetylcholine receptor; alpha4/beta2 (P17787 whole entry): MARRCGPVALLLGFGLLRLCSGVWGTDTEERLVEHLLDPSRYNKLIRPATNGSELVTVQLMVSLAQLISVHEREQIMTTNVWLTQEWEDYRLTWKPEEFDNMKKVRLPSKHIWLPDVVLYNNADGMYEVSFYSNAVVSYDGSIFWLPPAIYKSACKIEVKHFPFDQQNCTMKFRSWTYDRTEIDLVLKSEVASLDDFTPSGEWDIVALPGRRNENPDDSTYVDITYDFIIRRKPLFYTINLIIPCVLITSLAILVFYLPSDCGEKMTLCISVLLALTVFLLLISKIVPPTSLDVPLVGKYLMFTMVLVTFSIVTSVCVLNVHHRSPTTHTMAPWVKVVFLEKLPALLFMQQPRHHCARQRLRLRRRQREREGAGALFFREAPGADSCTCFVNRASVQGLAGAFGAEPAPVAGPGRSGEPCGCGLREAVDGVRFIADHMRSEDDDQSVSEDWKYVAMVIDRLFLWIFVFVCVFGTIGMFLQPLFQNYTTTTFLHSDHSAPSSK
Chain of Neuronal acetylcholine receptor; alpha4/beta2 (P43681 whole entry): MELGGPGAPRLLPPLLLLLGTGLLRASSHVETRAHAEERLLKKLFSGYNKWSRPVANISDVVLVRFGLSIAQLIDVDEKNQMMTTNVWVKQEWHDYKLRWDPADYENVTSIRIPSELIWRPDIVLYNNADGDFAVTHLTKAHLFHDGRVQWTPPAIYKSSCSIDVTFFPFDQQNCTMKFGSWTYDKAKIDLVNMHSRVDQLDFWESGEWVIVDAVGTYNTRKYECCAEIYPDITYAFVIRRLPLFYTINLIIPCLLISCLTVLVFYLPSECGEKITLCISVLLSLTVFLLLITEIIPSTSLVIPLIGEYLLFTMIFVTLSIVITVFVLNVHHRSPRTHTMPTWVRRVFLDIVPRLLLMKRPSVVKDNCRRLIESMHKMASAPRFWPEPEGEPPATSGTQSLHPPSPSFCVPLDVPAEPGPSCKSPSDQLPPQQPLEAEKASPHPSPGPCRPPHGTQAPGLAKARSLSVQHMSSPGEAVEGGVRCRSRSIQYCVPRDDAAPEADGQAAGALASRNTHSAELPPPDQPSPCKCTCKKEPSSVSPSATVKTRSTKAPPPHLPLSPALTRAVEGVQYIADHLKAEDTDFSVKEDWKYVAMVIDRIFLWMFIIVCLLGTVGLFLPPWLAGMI
Chain of Neuronal acetylcholine receptor; alpha3/alpha6/beta2/beta3 (P17787 whole entry, the tested form may be a part): as the sequence (P17787 whole entry) above
Chain of Neuronal acetylcholine receptor; alpha3/alpha6/beta2/beta3 (P32297 whole entry, the tested form may be a part): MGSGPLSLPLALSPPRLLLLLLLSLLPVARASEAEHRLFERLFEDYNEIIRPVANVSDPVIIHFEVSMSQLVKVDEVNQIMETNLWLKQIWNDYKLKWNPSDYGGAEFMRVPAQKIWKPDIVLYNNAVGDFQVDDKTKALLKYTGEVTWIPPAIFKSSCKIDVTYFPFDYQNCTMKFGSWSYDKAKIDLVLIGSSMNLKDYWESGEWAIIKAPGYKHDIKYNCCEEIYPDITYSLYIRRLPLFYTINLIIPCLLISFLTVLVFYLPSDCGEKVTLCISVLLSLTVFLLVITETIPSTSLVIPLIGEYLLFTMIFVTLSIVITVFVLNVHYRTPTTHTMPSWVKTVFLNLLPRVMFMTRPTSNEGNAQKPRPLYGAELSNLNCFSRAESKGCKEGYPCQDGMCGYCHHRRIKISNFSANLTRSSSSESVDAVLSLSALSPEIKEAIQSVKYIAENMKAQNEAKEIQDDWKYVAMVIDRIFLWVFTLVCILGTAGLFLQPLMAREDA
Chain of Neuronal acetylcholine receptor; alpha3/alpha6/beta2/beta3 (Q15825 whole entry, the tested form may be a part): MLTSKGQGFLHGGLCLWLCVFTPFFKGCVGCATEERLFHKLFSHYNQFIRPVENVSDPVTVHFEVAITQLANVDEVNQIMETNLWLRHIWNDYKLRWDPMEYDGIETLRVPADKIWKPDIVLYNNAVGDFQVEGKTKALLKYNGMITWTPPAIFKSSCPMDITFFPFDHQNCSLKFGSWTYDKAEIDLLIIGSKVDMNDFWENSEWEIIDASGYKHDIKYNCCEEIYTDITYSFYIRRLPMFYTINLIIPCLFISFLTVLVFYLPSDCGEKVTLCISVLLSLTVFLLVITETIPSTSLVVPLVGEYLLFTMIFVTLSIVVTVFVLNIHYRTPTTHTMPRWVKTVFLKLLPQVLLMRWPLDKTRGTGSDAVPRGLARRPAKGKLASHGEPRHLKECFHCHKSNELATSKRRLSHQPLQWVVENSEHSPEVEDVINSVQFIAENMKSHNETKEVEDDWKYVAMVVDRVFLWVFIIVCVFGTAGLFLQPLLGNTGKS
Chain of Neuronal acetylcholine receptor; alpha3/alpha6/beta2/beta3 (Q05901 whole entry, the tested form may be a part): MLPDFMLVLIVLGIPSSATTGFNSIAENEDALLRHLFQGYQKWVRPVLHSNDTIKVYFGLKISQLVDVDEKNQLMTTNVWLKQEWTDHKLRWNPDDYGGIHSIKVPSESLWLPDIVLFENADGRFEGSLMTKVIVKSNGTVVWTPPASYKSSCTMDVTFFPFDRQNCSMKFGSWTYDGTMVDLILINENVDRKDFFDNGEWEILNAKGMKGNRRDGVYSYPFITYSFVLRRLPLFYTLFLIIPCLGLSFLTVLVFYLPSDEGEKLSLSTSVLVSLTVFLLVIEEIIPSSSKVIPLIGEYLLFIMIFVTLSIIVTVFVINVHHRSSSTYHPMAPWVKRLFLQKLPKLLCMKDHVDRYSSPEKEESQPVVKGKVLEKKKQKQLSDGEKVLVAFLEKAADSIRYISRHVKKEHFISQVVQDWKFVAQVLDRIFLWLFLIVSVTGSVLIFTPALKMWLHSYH
Chain of Neuronal acetylcholine receptor subunit alpha-7 (Rattus norvegicus) (Q05941 whole entry): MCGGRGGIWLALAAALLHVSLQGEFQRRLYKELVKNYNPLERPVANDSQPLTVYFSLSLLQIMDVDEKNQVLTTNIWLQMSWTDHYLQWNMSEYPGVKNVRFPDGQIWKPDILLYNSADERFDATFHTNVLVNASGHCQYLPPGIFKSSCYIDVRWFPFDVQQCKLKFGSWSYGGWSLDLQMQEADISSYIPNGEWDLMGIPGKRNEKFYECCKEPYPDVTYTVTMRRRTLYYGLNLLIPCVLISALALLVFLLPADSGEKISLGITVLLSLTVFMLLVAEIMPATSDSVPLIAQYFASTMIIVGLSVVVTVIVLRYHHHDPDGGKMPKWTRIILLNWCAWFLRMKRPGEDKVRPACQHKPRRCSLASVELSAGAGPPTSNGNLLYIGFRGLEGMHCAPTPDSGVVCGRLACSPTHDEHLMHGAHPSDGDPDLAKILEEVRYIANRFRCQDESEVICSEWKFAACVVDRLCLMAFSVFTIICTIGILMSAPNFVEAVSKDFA

The inhibition is the share of the control response that was lost under treatment. Usually pIC50 stands for −log10 of the IC50, conventionally taken in molar units. In the case of `CC[C@H](C)[C@@H]1NC(=O)[C@H](CCC(=O)O)NC(=O)[C@@H]2CCCN2C(=O)[C@H](Cc2cnc[nH]2)NC(=O)[C@H](CC(N)=O)NC(=O)[C@H](C(C)C)NC(=O)[C@H](CC(N)=O)NC(=O)[C@@H]2CSSC[C@H](NC(=O)CN)C(=O)N[C@@H](CSSC[C@@H](C(N)=O)NC1=O)C(=O)N[C@@H](CO)C(=O)N[C@@H](Cc1cnc[nH]1)C(=O)N1CCC[C@H]1C(=O)N[C@@H](C(C)C)C(=O)N2` (H-GCCSHPVCNVNHPEIC-NH2; disulfide 2-8, 3-16), the inhibition in assay [1] came out at 98%; in [2], 84%; in assay [9], 82%; in [10] it was 95%; in [12], 69%; in assay [23], 85%. Moreover, the pIC50 in assay [3] is less than 5.00; in [4], 6.87; in assay [5] it was less than 5.00; in [11], 9.32; in [13], less than 5.00; in assay [15], 5.40. Also, the pIC50 in assay [17] is less than 5.00; in [19], less than 5.00; in [20] it was less than 5.00; in assay [21], 9.70; in [22], less than 5.00; in assay [24], 6.64. Further, the Ratio IC50 in the assay listed under Homo sapiens [6] is 895; in the assay filed under Homo sapiens [7] it was greater than 50000; in the assay listed under Rattus norvegicus [8], 489; in the assay filed under Homo sapiens [14], greater than 50000; in the assay filed under Rattus norvegicus [18], greater than 20000. This compound also yielded a deltalogIC50 in assay [16] of -1.5.
